Laboratory results from ChEMBL document CHEMBL4393700, “Novel resveratrol-based flavonol derivatives: Synthesis and anti-inflammatory activity in vitro and in vivo” (Eur J Med Chem, 2019).
Active and inactive are the calls of the source. The rule behind the calls is not given here.

Experiments:
RAW264.7 [1] = assay: Cytotoxicity against LPS-stimulated mouse RAW264.7 cells at 20 uM pretreated for 1 hr followed by LPS stimulation and measured after 24 hrs by MTT assay; conditions: raw264.7, 24 h
RAW264.7 [2] = assay: Antiinflammatory activity in mouse RAW264.7 cells assessed as inhibition of LPS-induced NO production at 10 uM pretreated for 1 hr followed by LPS stimulation and measured after 24 hrs by Griess reagent based assay; format: functional, cell-based
Summary of the method: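 RAW264.7 in DMEM/10% FBS with penicillin-streptomycin, 37 °C, 5% CO2; seeded 6×10^4 cells/well, grown 24 h, pretreated 1 h with test agent (10 µM screen; 10, 5, 2.5, 1.25, 0.625 µM for concentration series), then LPS 0.5 µg/mL for 24 h. Supernatant nitrite measured with Griess reagent.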

Row | Structure (SMILES) | Activity (RAW264.7 [1]) | inhibition (RAW264.7 [2])
1 | CCOc1ccc(/C=C/c2cc(OC)cc(OC)c2-c2oc3ccc(OC)cc3c(=O)c2O)cc1 | Non-Toxic | 
2 | COc1ccc(/C=C/c2cc(OC)cc(OC)c2-c2oc3ccc(Br)cc3c(=O)c2O)cc1 |  | Active
3 | COc1ccc(/C=C/c2cc(OC)cc(OC)c2-c2oc3cc(C)ccc3c(=O)c2O)cc1 | Non-Toxic | 
4 | COc1cc(/C=C/c2ccc(OCc3ccccc3)cc2)c(-c2cc(=O)c3cc(OC)ccc3o2)c(OC)c1 | Non-Toxic | 
5 | Oc1ccc(/C=C/c2cc(O)cc(O)c2)cc1 |  | Active
6 | COc1ccc(/C=C/c2cc(OC)cc(OC)c2-c2cc(=O)c3cc(OC)c(OC)cc3o2)cc1 | Non-Toxic | 
7 | CCOc1ccc(/C=C/c2cc(OC)cc(OC)c2-c2oc3ccccc3c(=O)c2O)cc1 |  | Active
